Assay results published in paper PMC2865030 (Biochemical Journal, 2008).
Ends that are not written are not given here.

Tests used:
Tah1 [1] = target: T1, Tah1 (Saccharomyces cerevisiae, UniProt P25638); test: ITC of peptides injected into Tah1; format: binding, S. cerevisiae
T1 sequence (P25638 1-111): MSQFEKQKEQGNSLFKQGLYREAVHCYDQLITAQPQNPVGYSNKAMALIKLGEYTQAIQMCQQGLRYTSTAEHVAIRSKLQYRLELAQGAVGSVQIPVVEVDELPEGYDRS

yeast Hsp90 M705V = test: ITC of TPR-domain proteins with yeast Hsp90 M705V; format: binding; settings: 300 μM Tah1 injected into 30 μM yeast Hsp90 M705V, 4 °C, pH 8.0
How it was run: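 ITC: mouse CHIP or yeast Tah1 (His tags cleaved) at 300 µM was titrated as 9–11 injections of 27 µl into 30 µM yeast Hsp90 M705V. Runs were at 30 °C for CHIP and 4 °C for Tah1, in 20 mM Tris/HCl pH 8.0, 1 mM EDTA, 5 mM NaCl. Data were corrected for separately measured heat of dilution and fitted by nonlinear least squares for stoichiometry, binding constant and enthalpy.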

Tah1 [2] = target: T1, Tah1; test: Sedimentation equilibrium analytical ultracentrifugation of Tah1; format: physicochemical, S. cerevisiae; settings: for Kd: 20 °C, pH 7.5
How it was run: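 Tag-cleaved Tah1 was dialysed into 20 mM Tris/HCl pH 7.5, 1 mM EDTA, 5 mM NaCl. Sedimentation equilibrium was run at 20 °C, loading 7.0 and 0.5 mg·ml−1 (547 and 39 µM), with a 12 mm path. Initial scans at 726 g checked for aggregates, followed by 39030 g, scanning hourly until unchanged (24 h). Data were fitted by INVEQ, Mfit and NONLIN, and Ka was reciprocated to Kd. Reversible versus irreversible dimer was judged by comparing the two loadings.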

| Substance | Kd (Tah1 [1]) [µM] | also measured |
| --- | --- | --- |
| PADAAMEEVD | 0.75 ± 0.04 |  |
| AEGPTAEEVD | 14.8 ± 0.7 |  |
| AEGPTMEEVD | 4.2 ± 0.5 |  |
| PADTEVEEVD | 9.8 ± 0.7 |  |
| PADTEAEEVD | 3.3 ± 0.2 |  |
| Tah1: TPR-containing protein associated with Hsp90, S. cerevisiae, 111 amino acid residues, Hsp90-interacting co-chaperone |  | Kd (yeast Hsp90 M705V): 13 ± 1.7 µM; dimeric species present (Tah1 [2]; estimated from INVEQ fit, sedimentation equilibrium): approx. 19%; Kd (Tah1 [2]; read-out: Kd by INVEQ, Tah1 0.5 mg·ml−1 (39 μM), monomer-dimer): 510 µM; Kd (Tah1 [2]; read-out: Kd′ by NONLIN′, Tah1 0.5 mg·ml−1 (39 μM)): 150 µM; Kd (Tah1 [2]; read-out: Kd′ by NONLIN′, Tah1 7.0 mg·ml−1 (547 μM)): 1800 µM |
